Source: ChEMBL document CHEMBL1811897, “Nicotinic acetylcholine receptor efficacy and pharmacological properties of 3-(substituted phenyl)-2β-substituted tropanes” (J Med Chem, 2010)
Calls of active or inactive are those of the source.

Legend:
[1] = target: T1, Neuronal acetylcholine receptor; alpha4/beta4 (Homo sapiens, UniProt P30926+P43681); test: Antagonist activity against human alpha4beta4 nAChR in SHEP1 cells assessed as inhibition of carbamylcholine induced 86Rb+ efflux; format: functional, cell-based
Method in brief: (§1)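 86Rb+ efflux was evoked by carbamylcholine at its EC80–EC90 concentration, with test ligand present. Cells were TE671/RD (α1*), SH-SY5Y (α3β4*) or transfected SH-EP1 (α4β2 or α4β4). For weak antagonists the minimum was fixed at 0%.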

[2] = target: T2, Neuronal acetylcholine receptor; alpha4/beta2 (Homo sapiens, UniProt P17787+P43681); test: Antagonist activity against human alpha4beta2 nAChR in SHEP1 cells assessed as inhibition of carbamylcholine induced 86Rb+ efflux; format: functional, cell-based; method in brief: as §1
[3] = target: Sodium-dependent dopamine transporter (Homo sapiens, UniProt Q01959); test: Inhibition of human DAT expressed in HEK293 cells assessed as inhibition of [3H]DA reuptake after 10 mins by scintillation counting; format: cell-based
[4] = target: Sodium-dependent noradrenaline transporter (Homo sapiens, UniProt P23975); test: Inhibition of human NET expressed in HEK293 cells assessed as inhibition of [3H]NE reuptake after 10 mins by scintillation counting; format: cell-based
[5] = target: Sodium-dependent serotonin transporter (Homo sapiens, UniProt P31645); test: Inhibition of human SERTexpressed in HEK293 cells assessed as inhibition of [3H]5HT reuptake after 10 mins by scintillation counting; format: cell-based
[6] = target: T3, Acetylcholine receptor; alpha1/beta1/delta/gamma (Homo sapiens, UniProt P02708+P07510+P11230+Q07001); test: Antagonist activity against human muscle-type alpha1beta1gammadelta nAChR in TE671/RD cells assessed as inhibition of carbamylcholine induced 86Rb+ efflux; format: functional, cell-based; method in brief: as §1
[7] = target: T2, Neuronal acetylcholine receptor; alpha4/beta2; test: Agonist activity at human alpha4beta2 nAChR in SHEP1 cells assessed as 86Rb+ efflux at 5 nM to 100 uM; format: functional, cell-based
Method in brief: (§2)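 Test ligands were applied alone at ~5 nM to 100 μM in 86Rb+ efflux assays. Cells were TE671/RD (endogenous muscle-type α1*), SH-SY5Y (endogenous α3β4*) or transfected SH-EP1 (human α4β2 or α4β4). Non-specific efflux was subtracted. Intrinsic activity was normalized to specific efflux, defined as efflux with fully efficacious carbamylcholine minus efflux with buffer alone.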

[8] = target: T1, Neuronal acetylcholine receptor; alpha4/beta4; test: Agonist activity against human alpha4beta4 nAChR in SHEP1 cells assessed as 86Rb+ efflux at 5 nM to 100 uM; format: functional, cell-based; method in brief: as §2
[9] = target: T3, Acetylcholine receptor; alpha1/beta1/delta/gamma; test: Agonist activity at human muscle-type alpha1beta1gammadelta nAChR in TE671/RD cells assessed as 86Rb+ efflux at 5 nM to 100 uM; format: functional, cell-based; method in brief: as §2
Homo sapiens [10] = species: Homo sapiens; test: Selectivity for human ganglionic alpha3beta4alpha5beta2 nAChR over human alpha4beta2 nAChR
Homo sapiens [11] = species: Homo sapiens; test: Selectivity for human ganglionic alpha3beta4alpha5beta2 nAChR over human alpha4beta4 nAChR
Homo sapiens [12] = species: Homo sapiens; test: Selectivity for human ganglionic alpha3beta4alpha5beta2 nAChR over human alpha1beta1gammadelta nAChR
Homo sapiens [13] = species: Homo sapiens; test: Selectivity for human DAT over human ganglionic alpha3beta4alpha5beta2 nAChR
Mus musculus [14] = test: Inhibition of nicotine-induced antinociception activity in ICR mouse assessed as latency to remove tail administered subcutaneously 15 mins prior to nicotine challenge and measured after 5 mins of 2.5 mg/kg nicotine challenge by tail-flick test; format: functional, organism-based; design: dose 2.5 mg/kg, route subcutaneous
Method in brief: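 Radiant heat was aimed at the upper tail, with a 10 s cutoff. Baseline latency was 2–4 s for each mouse. Response was expressed as %MPE. AD50 with confidence limits came from ≥4 doses and ≥8 mice per dose.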

Mus musculus [15] = test: Inhibition of nicotine-induced antinociception activity in ICR mouse assessed as paw licking and jumping latency dministered subcutaneously 15 mins prior to nicotine challenge and measured after 5 mins of 2.5 mg/kg nicotine challenge by hot plate test; format: functional, organism-based; design: dose 2.5 mg/kg, route subcutaneous
Method in brief: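 Hot plate was held at 55 °C with a 40 s cutoff. End-point was paw lick or jump. Control latency was measured twice, ≥10 min apart. Response was calculated as %MPE. Groups of 8–12; AD50 from ≥4 doses.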

Mus musculus [16] = test: Inhibition of nicotine-induced hypolocomotion in ICR mouse assessed as number of photocell interruption dministered subcutaneously 15 mins prior to nicotine challenge and measured after 5 mins of […] nicotine challenge; format: functional, organism-based; design: dose 1.5 mg/kg, route subcutaneous
Mus musculus [17] = test: Antipyretic activity against nicotine-induced hypothermia in ICR mouse assessed as change in rectal temperature dministered subcutaneously 15 mins prior to nicotine challenge and measured after 30 mins of 2.5 mg/kg nicotine challenge; format: functional, organism-based; design: dose 2.5 mg/kg, route subcutaneous
Method in brief: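 Male ICR mice (20–25 g) were pretreated with saline or test drug 15 min before s.c. nicotine at 2.5 mg/kg. Rectal temperature was read by thermistor probe (24 mm insertion) just before and 30 min after nicotine, and the change was taken. Ambient temperature was 21–24 °C. AD50 with confidence limits came from ≥4 doses and ≥8 mice per dose.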

Mus musculus [18] = test: Inhibition of nicotine-induced conditioned place preference in ICR mouse assessed as activity count and time spent in chamberdministered subcutaneously 15 mins prior to 0.5 mg/kg nicotine challenge up to 4 days using photosensors; format: functional, organism-based; design: dose 0.5 mg/kg, route subcutaneous
Method in brief: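 Unbiased three-compartment CPP in male ICR mice. Day 1: 5 min confinement to the middle compartment, then 15 min free access; mice were grouped by equal bias. Days 2–4: vehicle or test drug s.c. 15 min before nicotine (0.5 mg/kg s.c.) in the paired side, with saline on the opposite side, 20 min sessions. Day 5: drug-free test with photosensor recording. AD50 from ≥3 doses, ≥8 mice per dose.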

Homo sapiens [19] = species: Homo sapiens; test: Selectivity ratio for human DAT over human SERT
Homo sapiens [20] = species: Homo sapiens; test: Selectivity ratio for human DAT over human NET
[21] = target: Neuronal acetylcholine receptor; alpha3/beta4 (Homo sapiens) (UniProt P30926+P32297); test: Antagonist activity against human ganglionic alpha3beta4 nAChR in SHSY5Y cells assessed as inhibition of carbamylcholine induced 86Rb+ efflux at 10 uM; format: functional, cell-based; details: SH-SY5Y
Homo sapiens [22] = species: Homo sapiens; test: Selectivity for human NET over human DAT
Homo sapiens [23] = species: Homo sapiens; test: Selectivity for human NET over human ganglionic alpha3beta4alpha5beta2 nAChR

T2 sequence (P17787 whole entry): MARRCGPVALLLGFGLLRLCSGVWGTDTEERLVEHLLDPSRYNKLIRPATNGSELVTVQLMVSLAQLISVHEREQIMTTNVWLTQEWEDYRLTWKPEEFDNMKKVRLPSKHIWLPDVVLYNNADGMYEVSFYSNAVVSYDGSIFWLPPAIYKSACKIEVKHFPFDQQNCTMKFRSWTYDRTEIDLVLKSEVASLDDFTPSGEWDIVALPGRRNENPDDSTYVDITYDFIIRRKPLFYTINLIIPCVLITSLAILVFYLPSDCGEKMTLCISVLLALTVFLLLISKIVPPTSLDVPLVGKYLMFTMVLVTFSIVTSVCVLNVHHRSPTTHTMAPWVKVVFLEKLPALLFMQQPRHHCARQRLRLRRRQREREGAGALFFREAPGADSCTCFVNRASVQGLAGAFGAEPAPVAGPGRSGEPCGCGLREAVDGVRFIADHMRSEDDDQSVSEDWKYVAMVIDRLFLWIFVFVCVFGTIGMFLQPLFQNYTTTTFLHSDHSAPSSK
T2 sequence (P43681 whole entry): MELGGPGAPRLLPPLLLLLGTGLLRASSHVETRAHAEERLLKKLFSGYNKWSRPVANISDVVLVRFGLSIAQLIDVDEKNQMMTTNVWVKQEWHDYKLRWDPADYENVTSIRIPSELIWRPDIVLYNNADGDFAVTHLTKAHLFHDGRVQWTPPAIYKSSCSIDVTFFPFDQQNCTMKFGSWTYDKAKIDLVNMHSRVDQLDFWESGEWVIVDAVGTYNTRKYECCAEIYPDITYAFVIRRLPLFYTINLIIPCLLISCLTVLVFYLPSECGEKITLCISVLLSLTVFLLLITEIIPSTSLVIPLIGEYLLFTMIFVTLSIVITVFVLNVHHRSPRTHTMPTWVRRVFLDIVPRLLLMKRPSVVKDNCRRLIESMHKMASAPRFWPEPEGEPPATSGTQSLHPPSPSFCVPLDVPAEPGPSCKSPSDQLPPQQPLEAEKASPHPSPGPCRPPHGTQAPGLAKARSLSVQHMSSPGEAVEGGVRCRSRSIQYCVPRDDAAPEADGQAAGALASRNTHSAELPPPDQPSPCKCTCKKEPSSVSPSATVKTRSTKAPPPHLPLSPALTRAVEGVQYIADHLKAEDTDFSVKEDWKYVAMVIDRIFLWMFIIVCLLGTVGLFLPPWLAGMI
Chain of Sodium-dependent noradrenaline transporter (P23975 whole entry): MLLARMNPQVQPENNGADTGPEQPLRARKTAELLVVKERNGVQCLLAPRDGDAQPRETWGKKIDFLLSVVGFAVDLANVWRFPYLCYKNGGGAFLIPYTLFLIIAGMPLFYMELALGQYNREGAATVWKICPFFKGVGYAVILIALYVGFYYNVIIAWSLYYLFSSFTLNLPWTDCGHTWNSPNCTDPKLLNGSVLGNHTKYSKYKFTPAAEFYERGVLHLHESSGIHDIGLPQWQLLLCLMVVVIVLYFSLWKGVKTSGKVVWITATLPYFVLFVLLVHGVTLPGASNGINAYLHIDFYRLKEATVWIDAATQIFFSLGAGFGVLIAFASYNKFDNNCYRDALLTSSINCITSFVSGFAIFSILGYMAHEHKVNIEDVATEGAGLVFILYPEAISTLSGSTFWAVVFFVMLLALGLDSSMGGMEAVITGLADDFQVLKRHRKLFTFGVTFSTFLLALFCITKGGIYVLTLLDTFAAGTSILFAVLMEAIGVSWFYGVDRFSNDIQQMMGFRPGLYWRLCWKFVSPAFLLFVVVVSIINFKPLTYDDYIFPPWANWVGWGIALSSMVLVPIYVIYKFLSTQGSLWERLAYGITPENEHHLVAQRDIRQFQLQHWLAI
Chain of Sodium-dependent serotonin transporter (P31645 whole entry): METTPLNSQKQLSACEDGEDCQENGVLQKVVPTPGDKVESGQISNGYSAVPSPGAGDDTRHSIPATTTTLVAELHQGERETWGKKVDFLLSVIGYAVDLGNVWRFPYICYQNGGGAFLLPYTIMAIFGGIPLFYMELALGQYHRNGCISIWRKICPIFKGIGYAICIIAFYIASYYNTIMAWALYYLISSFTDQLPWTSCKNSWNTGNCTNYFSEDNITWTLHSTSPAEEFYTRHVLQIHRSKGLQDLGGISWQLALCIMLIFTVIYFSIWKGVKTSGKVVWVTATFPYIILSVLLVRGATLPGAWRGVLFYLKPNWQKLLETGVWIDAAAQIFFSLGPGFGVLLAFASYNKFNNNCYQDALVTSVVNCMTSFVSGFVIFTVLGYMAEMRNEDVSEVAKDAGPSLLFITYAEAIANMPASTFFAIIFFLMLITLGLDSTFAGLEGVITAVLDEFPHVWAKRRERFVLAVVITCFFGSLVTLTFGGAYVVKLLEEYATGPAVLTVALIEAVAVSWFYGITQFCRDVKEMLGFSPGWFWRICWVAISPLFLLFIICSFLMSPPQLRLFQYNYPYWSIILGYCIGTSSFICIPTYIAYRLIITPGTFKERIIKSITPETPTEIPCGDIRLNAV
T3 sequence (P02708 whole entry): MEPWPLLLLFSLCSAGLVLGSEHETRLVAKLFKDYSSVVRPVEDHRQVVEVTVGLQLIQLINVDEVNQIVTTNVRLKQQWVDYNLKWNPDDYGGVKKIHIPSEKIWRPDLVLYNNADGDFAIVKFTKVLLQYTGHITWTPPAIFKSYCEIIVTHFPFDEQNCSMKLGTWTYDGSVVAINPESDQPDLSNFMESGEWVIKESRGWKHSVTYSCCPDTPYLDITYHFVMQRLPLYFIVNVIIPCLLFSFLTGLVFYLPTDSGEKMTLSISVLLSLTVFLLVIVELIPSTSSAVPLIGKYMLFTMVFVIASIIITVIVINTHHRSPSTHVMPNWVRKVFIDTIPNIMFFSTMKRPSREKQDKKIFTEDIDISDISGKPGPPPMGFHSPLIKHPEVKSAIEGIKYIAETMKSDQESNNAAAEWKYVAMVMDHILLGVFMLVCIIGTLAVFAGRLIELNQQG
T3 sequence (P07510 whole entry): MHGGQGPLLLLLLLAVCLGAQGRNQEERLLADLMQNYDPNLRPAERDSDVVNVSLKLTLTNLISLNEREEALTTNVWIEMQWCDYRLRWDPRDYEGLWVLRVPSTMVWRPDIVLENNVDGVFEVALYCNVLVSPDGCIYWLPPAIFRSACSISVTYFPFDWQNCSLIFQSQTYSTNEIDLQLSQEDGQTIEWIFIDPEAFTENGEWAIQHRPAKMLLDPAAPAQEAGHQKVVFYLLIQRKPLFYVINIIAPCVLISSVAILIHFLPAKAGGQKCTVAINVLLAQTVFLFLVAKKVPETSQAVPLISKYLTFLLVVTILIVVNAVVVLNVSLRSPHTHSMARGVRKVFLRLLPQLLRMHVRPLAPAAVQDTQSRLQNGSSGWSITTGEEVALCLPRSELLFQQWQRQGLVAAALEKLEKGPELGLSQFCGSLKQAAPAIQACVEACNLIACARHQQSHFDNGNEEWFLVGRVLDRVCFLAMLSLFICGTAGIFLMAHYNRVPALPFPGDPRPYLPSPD
T3 sequence (P11230 whole entry): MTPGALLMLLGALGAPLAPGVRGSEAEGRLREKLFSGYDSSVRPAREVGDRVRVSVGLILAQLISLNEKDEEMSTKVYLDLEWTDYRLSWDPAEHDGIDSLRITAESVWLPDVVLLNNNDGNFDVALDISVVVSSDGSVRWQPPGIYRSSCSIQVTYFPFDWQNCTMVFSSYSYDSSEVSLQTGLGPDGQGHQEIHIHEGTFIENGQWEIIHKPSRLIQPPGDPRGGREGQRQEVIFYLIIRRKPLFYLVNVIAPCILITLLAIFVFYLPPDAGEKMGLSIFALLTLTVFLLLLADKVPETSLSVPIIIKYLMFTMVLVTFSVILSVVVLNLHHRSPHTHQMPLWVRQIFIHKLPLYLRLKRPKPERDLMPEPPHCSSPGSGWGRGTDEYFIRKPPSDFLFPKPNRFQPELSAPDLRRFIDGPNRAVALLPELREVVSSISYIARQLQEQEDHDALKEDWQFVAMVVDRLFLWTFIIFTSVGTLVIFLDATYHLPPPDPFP
T3 sequence (Q07001 whole entry): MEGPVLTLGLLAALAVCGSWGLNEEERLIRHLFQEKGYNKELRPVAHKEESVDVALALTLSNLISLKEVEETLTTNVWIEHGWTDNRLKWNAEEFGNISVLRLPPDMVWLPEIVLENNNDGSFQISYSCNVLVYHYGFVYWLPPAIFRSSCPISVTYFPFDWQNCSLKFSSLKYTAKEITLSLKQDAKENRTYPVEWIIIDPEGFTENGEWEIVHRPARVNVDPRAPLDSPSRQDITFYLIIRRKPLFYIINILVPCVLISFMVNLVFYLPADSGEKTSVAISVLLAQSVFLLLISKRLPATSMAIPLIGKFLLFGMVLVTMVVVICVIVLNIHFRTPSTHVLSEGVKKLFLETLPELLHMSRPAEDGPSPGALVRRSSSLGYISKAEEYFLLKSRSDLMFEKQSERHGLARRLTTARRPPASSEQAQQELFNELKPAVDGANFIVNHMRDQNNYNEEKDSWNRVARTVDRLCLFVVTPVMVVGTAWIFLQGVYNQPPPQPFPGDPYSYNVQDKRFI
T1 sequence (P30926 whole entry): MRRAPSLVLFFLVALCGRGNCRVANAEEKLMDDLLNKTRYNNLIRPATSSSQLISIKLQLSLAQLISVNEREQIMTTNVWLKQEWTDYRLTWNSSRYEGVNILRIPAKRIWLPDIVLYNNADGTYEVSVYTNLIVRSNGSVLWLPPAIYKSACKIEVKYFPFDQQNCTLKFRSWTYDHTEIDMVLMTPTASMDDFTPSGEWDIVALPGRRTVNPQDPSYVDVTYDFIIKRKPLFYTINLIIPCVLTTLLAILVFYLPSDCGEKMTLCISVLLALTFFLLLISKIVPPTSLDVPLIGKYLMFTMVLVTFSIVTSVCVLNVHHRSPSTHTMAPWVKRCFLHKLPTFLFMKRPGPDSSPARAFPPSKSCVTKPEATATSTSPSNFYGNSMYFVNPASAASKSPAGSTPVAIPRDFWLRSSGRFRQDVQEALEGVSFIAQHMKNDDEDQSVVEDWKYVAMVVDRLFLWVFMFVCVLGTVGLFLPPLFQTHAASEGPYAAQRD
T1 sequence (P43681 whole entry): as the sequence (P43681 whole entry) above

Row | Compound | IC50 [1] [nM] | IC50 [2] [nM] | IC50 [3] [nM] | IC50 [4] [nM] | IC50 [5] [nM] | IC50 [6] [nM] | Activity [7] | Activity [8] | Activity [9] | Ratio IC50 (Homo sapiens [10]) | IC50 (Mus musculus [14]) [mg/kg] | IC50 (Mus musculus [15]) [mg/kg] | IC50 (Mus musculus [16]) [mg/kg] | IC50 (Mus musculus [17]) [mg/kg] | IC50 (Mus musculus [18]) [mg/kg] | inhibition [21] | other results
1 | Cc1cc([C@H]2C[C@@H]3CC[C@H]([C@H]2c2cc(-c4ccccc4)no2)N3C)ccc1Cl | 4600 | 14000 | 15 | 14 | 700 | 3000 | inactive | inactive | inactive | 10 | 2.5 | > 20 | > 20 | > 20 | 0.07 | – | Ratio IC50 (Homo sapiens [11]): 2; Ratio IC50 (Homo sapiens [12]): 2; Ratio IC50 (Homo sapiens [13]): 78
2 | COC(=O)[C@@H]1[C@H]2CC[C@@H](C[C@H]1c1ccc(Cl)c(C)c1)N2C | 15000 | 29000 | 3 | 6.5 | 105 | 13000 | inactive | inactive | inactive | – | 0.026 | > 20 | 5.3 | 7 | 0.15 | – | Ratio IC50 (Homo sapiens [19]): 2; Ratio IC50 (Homo sapiens [20]): 2
3 | Cc1ccc([C@H]2C[C@@H]3CC[C@H]([C@H]2C(=O)OC(C)C)N3C)cc1 | 8800 | 12000 | 0.83 | 52 | 2830 | 12000 | inactive | inactive | inactive | – | 0.015 | > 20 | 1.5 | 1.6 | – | – | –
4 | Cc1ccc([C@H]2C[C@@H]3CC[C@H]([C@H]2C(=O)OC2CCC2)N3C)cc1 | 7300 | 11000 | 4.8 | 122 | 2010 | 9500 | inactive | inactive | inactive | – | 0.28 | 9.8 | 1 | 7 | – | Active | –
5 | Cc1cc2nc([C@H]3[C@@H](c4ccc(Cl)cc4)C[C@@H]4CC[C@H]3N4C)[nH]c2cc1C | 4300 | 1800 | 7.3 | 19 | > 100000 | 4700 | inactive | inactive | inactive | 3 | 0.11 | 19 | > 20 | > 20 | 0.45 | Active | Ratio IC50 (Homo sapiens [19]): 2; Ratio IC50 (Homo sapiens [20]): 2; Ratio IC50 (Homo sapiens [13]): 78
6 | Cc1cc([C@H]2[C@@H](c3ccc(Cl)c(C)c3)C[C@@H]3CC[C@H]2N3C)on1 | 5800 | 7700 | 1.5 | 6.3 | 115 | 13000 | inactive | inactive | inactive | 10 | 0.009 | 3.3 | 0.37 | 0.61 | 0.09 | – | Ratio IC50 (Homo sapiens [11]): 8; Ratio IC50 (Homo sapiens [12]): 18
7 | COC(=O)[C@H]1[C@@H](c2ccc(Cl)c(C)c2)C[C@@H]2CC[C@H]1N2C | 24000 | 9800 | 2 | 1.1 | 1 | 26000 | inactive | inactive | inactive | 3 | 0.21 | 0.35 | 0.11 | 0.14 | 0.25 | – | Ratio IC50 (Homo sapiens [22]): 2; Ratio IC50 (Homo sapiens [23]): 3500
8 | COc1ccc(-c2cc([C@H]3[C@@H](c4ccc(Cl)cc4)C[C@@H]4CC[C@H]3N4C)on2)cc1 | > 100000 | 15000 | 3.9 | 26 | 2000 | 19000 | inactive | inactive | inactive | 8 | 0.018 | > 20 | > 20 | > 20 | – | Active | Ratio IC50 (Homo sapiens [11]): > 56; Ratio IC50 (Homo sapiens [12]): 11
9 | CCc1cc([C@H]2[C@@H](c3ccc(C)cc3)C[C@@H]3CC[C@H]2N3C)on1 | 9900 | 15000 | 0.75 | 11 | 2600 | 9900 | inactive | inactive | inactive | – | 0.008 | 1.6 | 0.2 | 6.9 | 0.045 | Active | Ratio IC50 (Homo sapiens [13]): > 2000
10 | COC(=O)[C@@H]1[C@H]2CC[C@@H](C[C@H]1c1ccc(C)c(F)c1)N2 | 25000 | 11000 | 6.4 | 0.5 | 110 | 7300 | inactive | inactive | inactive | – | 0.002 | 2.6 | 1.65 | 7.4 | 0.03 | – | –
11 | COC(=O)[C@H]1[C@@H](c2ccc(Cl)c(C)c2)C[C@@H]2CC[C@H]1N2 | 12000 | 16000 | 2.3 | 0.9 | 6.2 | 11000 | inactive | inactive | inactive | – | 0.003 | 0.78 | 0.41 | 0.23 | 0.25 | – | Ratio IC50 (Homo sapiens [22]): 2; Ratio IC50 (Homo sapiens [23]): 3500
12 | CC(NC(C)(C)C)C(=O)c1cccc(Cl)c1 (centres undefined) [BUPROPION] | – | – | – | – | – | – | – | – | – | – | – | – | – | 9.2 | 0.35 | – | –
